Source: PubChem BioAssay
This is one part of a sample in which hits are shown more often than they occur.
PKD1 inh: PKD1 (human) kinase inhibition; inhibition, % (test concentration not listed); Q15139; PKD1 kinase fluorescence polarization assay; 200,000 compounds, 0.056% hits; AID 797
GSH fluor: GSH bead compound fluorescence profile. GSH beads flow cytometry, compound fluorescence 488/530 nm; stronger effect = higher value. fluorescence (KMESF) at 10 µM. 190,000 compounds, 0.25% hits; in the data active = fluorescence above about 89;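 note: glutathione beads carrying GST-tagged Bcl family fusion proteins plus one bare bead set; values are compound well signal with DMSO vehicle wells as background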
ABCB1 inh: human ABCB1 inhibition, ABCG2 as counter-screen; P08183; CCRF-Adr cells, JC-1 efflux, flow cytometry; inhibition, % at 6.6 µM; 190,000 compounds, 0.067% hits; in the data active = inhibition above about 40%;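 note: 0% = vehicle and 100% = reference inhibitor; higher value means more JC-1 retained so stronger ABCB1 efflux block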
Target sequence (P08183 whole entry, looked up): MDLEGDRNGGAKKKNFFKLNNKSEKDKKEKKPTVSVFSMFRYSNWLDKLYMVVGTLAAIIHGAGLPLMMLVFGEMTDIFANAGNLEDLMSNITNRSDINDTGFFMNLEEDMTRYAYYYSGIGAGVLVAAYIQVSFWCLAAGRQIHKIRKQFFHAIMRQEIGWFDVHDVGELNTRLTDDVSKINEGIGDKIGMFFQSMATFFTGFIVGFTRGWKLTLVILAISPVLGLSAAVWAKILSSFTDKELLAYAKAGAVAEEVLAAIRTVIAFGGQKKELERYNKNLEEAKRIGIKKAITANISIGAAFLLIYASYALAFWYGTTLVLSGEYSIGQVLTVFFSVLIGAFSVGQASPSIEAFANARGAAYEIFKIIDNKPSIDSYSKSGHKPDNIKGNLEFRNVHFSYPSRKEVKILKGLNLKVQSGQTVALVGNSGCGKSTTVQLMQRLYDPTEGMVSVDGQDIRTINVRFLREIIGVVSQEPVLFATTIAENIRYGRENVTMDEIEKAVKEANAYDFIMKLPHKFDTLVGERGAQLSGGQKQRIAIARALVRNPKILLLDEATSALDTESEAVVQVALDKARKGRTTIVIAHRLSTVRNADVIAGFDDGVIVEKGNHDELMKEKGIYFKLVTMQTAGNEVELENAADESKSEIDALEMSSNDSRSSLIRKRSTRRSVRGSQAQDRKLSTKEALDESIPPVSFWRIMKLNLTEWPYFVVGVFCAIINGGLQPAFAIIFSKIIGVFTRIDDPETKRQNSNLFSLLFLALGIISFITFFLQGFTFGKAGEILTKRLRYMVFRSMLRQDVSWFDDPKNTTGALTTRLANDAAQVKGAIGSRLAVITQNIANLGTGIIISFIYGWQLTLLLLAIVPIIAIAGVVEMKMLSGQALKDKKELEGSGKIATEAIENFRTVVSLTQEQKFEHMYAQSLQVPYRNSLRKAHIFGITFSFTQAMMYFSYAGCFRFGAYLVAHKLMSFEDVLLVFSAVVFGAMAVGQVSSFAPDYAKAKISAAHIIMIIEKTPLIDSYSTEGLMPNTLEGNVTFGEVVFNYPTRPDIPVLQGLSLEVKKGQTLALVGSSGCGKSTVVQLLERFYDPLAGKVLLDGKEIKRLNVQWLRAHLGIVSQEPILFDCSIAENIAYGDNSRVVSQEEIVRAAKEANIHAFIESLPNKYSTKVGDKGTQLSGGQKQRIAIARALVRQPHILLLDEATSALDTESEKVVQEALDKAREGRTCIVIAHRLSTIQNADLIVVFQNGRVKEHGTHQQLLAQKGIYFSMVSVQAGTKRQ
ABCG2 block: inhibitors of human ABCG2 transporter, ABCB1 counter-screen | AID 1325 | inhibition, % at 6.6 µM | IgMXP3 cells, JC-1 efflux, flow cytometry | Q9UNQ0 | 190,000 compounds, 0.1% hits;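 active = inhibition above 80%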;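 note: 0% = DMSO and 100% = nicardipine control wells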
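Assay system – ABCG2 IgMXP3 and barcoded ABCB1 CCRF-Adr cell mix · Input – 3 million cells/mL in well · Reagent – JC-1 fluorescent substrate · Compound – single test compound dose, 6.6 µM final · Timing – 10 min exposure at 25 °C with rotation, no wash · Detection – flow cytometry of retained JC-1 fluorescence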
Avidin bead fluor: compound fluoresces at 488/530 nm on avidin beads | fluorescence (KMESF) at 10 µM | compound fluorescence 488/530 nm, flow cytometry; stronger effect = higher value | 220,000 compounds, 0.38% hits | AID 1775; in the data active = fluorescence above about 47
L major viab: Leishmania major promastigote growth inhibition | Leishmania major promastigotes, resazurin fluorescence viability | inhibition, % at 10 µM | 200,000 compounds, 9% hits | AID 1063;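 note: promastigotes grown with compound for 44 hours at 28 °C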
Active calls of the source: *; . = no result given. Cut-off read from the data, not from the text of the source, unless noted: active = inhibition above about 50%; inactive = the rest.

SMILES | PKD1 inh | GSH fluor | ABCB1 inh | ABCG2 block | Avidin bead fluor | L major viab
Cc1c(Cl)cnc(NC(=O)COC(=O)c2ccc3ncsc3c2)c1Cl | 2 | 3 | -1 | -16 | 9 | 62*
O=C(Cn1c(C(F)(F)F)nc2ccccc21)N=Nc1c(O)[nH]c2ccc(Br)cc12 | -13 | 10 | 0 | 1 | 22 | -6
Cc1ccc(C(=O)OCC(=O)Nc2ccccc2Sc2ccccc2)cc1C | -18 | 7 | 2 | 49 | 13 | 62*
COc1ccc2[nH]c(=O)c(CN(Cc3nnnn3Cc3ccccc3)CC3CCCO3)cc2c1 (configuration not stated) | -12 | 15 | 4 | 5 | 34 | 6
Cc1cc(OCC(=O)O)c2cccc(C)c2n1 | -6 | 11 | 0 | 0 | 34 | -4
O=C(CCC(=O)OCC(=O)c1cccc([N+](=O)[O-])c1)NC1CCCCC1 | . | . | . | . | 3 | .
CCCN1CCN(C(=S)Nc2ccc([N+](=O)[O-])cc2)CC1 | 0 | 10 | 0 | 9 | 10 | 36
CC1CCN(S(=O)(=O)c2ccc(NC(=O)CN3CCN(C)CC3)cc2)CC1 | -3 | 28 | -5 | -4 | 13 | 24
CN(CC(=O)Nc1ccc(Cl)c(Cl)c1)C(=O)C12CC3CC(CC(C3)C1)C2 | -12 | 5 | 1 | 26 | 14 | 92*
CN1CCN(CCCNC(=O)c2ccc(CSCc3cccc(Cl)c3)o2)CC1 | 0 | 16 | 1 | 3 | 4 | 99*
CCOC(=O)Cn1c(CN2CCN(C(c3ccccc3)c3ccccc3)CC2)nc2c1c(=O)n(C)c(=O)n2C | 0 | 17 | 0 | -1 | 3 | 53*
CCN(CC)CCNC(=O)c1ccc(Sc2ccc(C)cc2)c(NC(C)=O)c1 | -2 | 15 | 0 | 0 | 6 | -2
CCOc1ccc(CCNC(=O)CCCN2C(=O)c3ccccc3C2=O)cc1OCC | -4 | 8 | 1 | 1 | 9 | -1
CCn1c(=O)c2cc(S(=O)(=O)NCc3ccccc3)ccc2n(CC)c1=O | -7 | 25 | 3 | 13 | 30 | 49
O=C(CCc1ccc(S(=O)(=O)NCc2ccccc2)cc1)NCC1CCCO1 (configuration not stated) | -16 | 7 | 0 | 2 | 3 | -6
CC(NC(=O)C(c1ccccc1)c1ccccc1)C(=O)O (configuration not stated) | -6 | 10 | 0 | -1 | 6 | -5
OC(COCc1ccccc1)CN1CCN(Cc2ccc3c(c2)OCO3)CC1 (configuration not stated) | -6 | 10 | 2 | 33 | 11 | 90*
O=C(NCc1ccccc1)N1CCOCC1 | . | . | . | . | 3 | .
Cc1nn(-c2ccccc2)c(C)c1/C=N/NC(=O)c1cc(C(C)(C)C)[nH]n1 | -1 | 37 | 1 | 45 | 8 | 8
Cc1occc1C(=O)NC(C)C12CC3CC(CC(C3)C1)C2 (configuration not stated) | 0 | 24 | 0 | 4 | 9 | 1
Cc1ncc([N+](=O)[O-])n1CCOC(=O)c1ccc(Cl)cc1Cl | -3 | 41 | 1 | 15 | 10 | -1
O=C(NN1C(=O)c2ccccc2NC1c1cccnc1)c1ccccc1 (configuration not stated) | -9 | 18 | 1 | 1 | 10 | 3
O=C1CC(C(=O)O)C2(CCCC2)O1 (configuration not stated) | -9 | . | . | . | . | -4
COC(=O)C1=C(N)Oc2cc(C)n(CCc3ccccc3)c(=O)c2C1c1cccnc1 (configuration not stated) | 4 | 77 | 1 | 3 | 10 | 98*
CC(C)(C)c1ccc(S(=O)(=O)N2CCCCC2)cc1 | -1 | 13 | 1 | 11 | 5 | 92*
SMILES | PKD1 inh | GSH fluor | ABCB1 inh | ABCG2 block | Avidin bead fluor | L major viab
CCOc1ccccc1OCCOc1ccccc1CC | -1 | 35 | 1 | 6 | 13 | -1
CN(C)CCCN1c2ccccc2Sc2ccc(Cl)cc21 | -1 | 21 | 0 | 0 | 8 | 83*
COc1ccc2nc(NC(=O)C3CCN(S(=O)(=O)c4cccnc4)CC3)sc2c1 | -20 | 25 | 0 | 2 | 7 | 54*
Cc1ccc(SCC(=O)n2nc(C)cc2C)cc1 | -4 | 7 | 0 | 1 | 13 | 23
CO[C@H]1C[C@@H]2CC[C@@H](C)[C@@](O)(O2)C(=O)C(=O)N2CCCC[C@H]2C(=O)O[C@H]([C@H](C)C[C@@H]2CC[C@@H](O)[C@H](OC)C2)CC(=O)[C@H](C)C=C(C)[C@@H](O)[C@@H](OC)C(=O)[C@H](C)C[C@H](C)C=CC=CC=C1C | . | . | . | . | 8 | .
COc1ccc(/C=N/NC(=S)Nc2ccccc2)cc1COc1ccc(F)cc1F | -11 | 7 | -1 | -4 | 11 | 55*
COc1ccc(CCC(=O)N2CCN(C3CCCCC3)CC2)cc1 | -10 | 18 | 0 | 1 | 29 | 56*
O=C(CN1CCCc2ccccc21)N/N=C/c1ccc(O)cc1O | 9 | 15 | 0 | 0 | 17 | 98*
CCCOc1ccc(OCCCCNC(C)CC)cc1 (configuration not stated) | 1 | 37 | 0 | 3 | 15 | 99*
O=C1CSC(c2ccccn2)N1c1ccc(C(F)(F)F)cc1 (configuration not stated) | . | . | . | . | 9 | .
Cc1ccc(C)c(OCCCCn2ccnc2)c1 | -4 | 16 | 0 | 1 | 7 | 99*
O=C(CN(CC1CCCO1)C(=O)CNS(=O)(=O)c1ccc(Cl)cc1)NCCc1ccccc1 (configuration not stated) | -10 | 9 | 1 | 3 | 9 | 0
COc1ccc(NS(=O)(=O)c2ccc(N3CCOCC3)c(NC(=O)c3ccc(OC)cc3)c2)cc1 | -11 | 9 | 1 | 13 | 13 | 82*
CCN1CCCc2cc(CN(CCN3CCOCC3)C(=S)Nc3cccc(OC)c3)ccc21 | -4 | 10 | 4 | 9 | 5 | 21
CCc1ccc(-c2cc(C(F)(F)F)n3nc(C(=O)Nc4c(C)nn(Cc5ccc(F)cc5)c4C)cc3n2)s1 | 0 | 35 | 10 | 34 | 13 | 64*
Cc1cccc(NC(=S)N(CCCN2CCOCC2)Cc2cn(C)c3ccccc23)c1 | -5 | 25 | 7 | 30 | 9 | 90*
Cc1ccc(C(C)C)c(OCC(=O)NN=C(CCl)CCl)c1 | . | . | . | . | 7 | .
COc1ccc(C(=O)Nc2cccc(C(=O)NCc3ccccc3)c2)cc1 | -2 | 10 | 1 | 11 | 11 | 2
Cc1ccc(/C=N/NS(=O)(=O)c2ccc([N+](=O)[O-])cc2)o1 | 9 | 10 | -1 | -2 | 6 | -6
O=C(CCl)NCc1cc(-c2ccc(Cl)cc2)no1 | 2 | 20 | 0 | 13 | 10 | 71*
CCCCN1C(=O)/C(=C2\SC(N3CCCCC3)=NC2=O)c2ccccc21 | -6 | 52 | 3 | 13 | 4 | 51*
CCO[C@H]1OC(C(=O)NCc2ccccc2)=C[C@@H](c2cn(C(C)=O)c3ccccc23)[C@@H]1CCCO | 11 | 21 | 10 | 7 | 5 | 82*
